Mot1-301 SUMO: inhibitors of SUMOylation pathway: yeast Mot1-301 growth rescue; S. cerevisiae Mot1-301 growth rescue, ATP luminescence, 38.5C; percent above DMSO median, 100 means doubled; growth rescue, % at 18.8 µM; 1% of 320,000 active; AID 2716;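 active = every valid replicate shows activation above 250% relative to neutral control wells; inactive = the rest, any valid replicate at or below 250%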;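 also: OY570 slx delta 5 strain wells were the positive control but not used for scaling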
APOBEC3G inh: blocks human APOBEC3G single-stranded DNA deamination | Q9HC16 | recombinant A3G, ssDNA deamination FAM/TAMRA fluorescence | inhibition, % at 20 µM | 0.28% of 330,000 active | AID 493012;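 active = inhibition of at least 40% at 20 µM, with no more than 30% in the related APOBEC3A deaminase screen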;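 also: plate controls were DMSO wells with A3G for no effect and wells lacking A3G enzyme for full effect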
Target sequence (Q9HC16 whole entry, looked up): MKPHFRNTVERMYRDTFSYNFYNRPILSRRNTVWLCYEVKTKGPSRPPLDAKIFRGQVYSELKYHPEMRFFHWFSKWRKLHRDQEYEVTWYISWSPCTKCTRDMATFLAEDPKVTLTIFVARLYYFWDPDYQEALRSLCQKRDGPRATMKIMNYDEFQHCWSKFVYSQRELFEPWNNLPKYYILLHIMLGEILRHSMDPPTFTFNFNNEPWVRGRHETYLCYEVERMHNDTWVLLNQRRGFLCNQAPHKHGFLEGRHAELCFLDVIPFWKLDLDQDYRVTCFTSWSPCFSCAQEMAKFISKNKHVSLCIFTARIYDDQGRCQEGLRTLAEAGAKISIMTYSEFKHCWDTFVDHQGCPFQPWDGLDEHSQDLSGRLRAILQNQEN
ASAP1 GAP inh: ASAP1 ArfGAP inhibition. Q9ULH1. ASAP1-stimulated ARF1 GTP hydrolysis, GDP FP detection. inhibition, % at 16.5 µM. 0.19% of 360,000 active. AID 624377; in the data active = inhibition above about 25%;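 also: 0% = vehicle with enzyme and substrate and 100% = no enzyme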
Statin myotox sup: suppression of simvastatin myotoxicity; C2C12 myotubes + simvastatin, ATP luminescence, 48 h; scaled: DMSO 0, geranylgeraniol control 100; rescue of ATP level, % at 7.49 µM; 0.78% of 330,000 active; AID 602340;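 active = mean ATP rescue above about 67%, or every replicate alone reaching that limit, limit read from the data, passing the limit was not always enough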;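 also: myotubes were challenged with 10 µM simvastatin during compound exposure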
A3A deaminase: inhibitors of human APOBEC3A DNA deaminase | recombinant A3A, FAM/TAMRA ssDNA deamination fluorescence | inhibition, % at 20 µM | 0.41% of 330,000 active;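 active = at least 40% inhibition at 20 µM here, with at most 30% in a related deaminase screen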;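 also: plate controls were A3A with DMSO for no effect and wells lacking A3A enzyme for full effect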
Target sequence (P31941 whole entry, looked up): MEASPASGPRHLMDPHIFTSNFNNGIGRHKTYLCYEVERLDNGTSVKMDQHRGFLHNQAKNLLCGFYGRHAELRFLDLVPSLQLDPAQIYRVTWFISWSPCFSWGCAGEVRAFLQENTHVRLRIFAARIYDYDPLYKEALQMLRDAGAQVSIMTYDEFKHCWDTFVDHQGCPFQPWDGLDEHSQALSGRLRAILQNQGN
ARFGAP1 inhibitor: inhibitors of rat ARFGAP1 | Arfgap1-stimulated ARF1 GTP hydrolysis, GDP FP detection | inhibition, % at 16.5 µM | 0.26% of 360,000 active | AID 651572;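 active = inhibition above a per-plate limit, mean inhibition of low control wells plus 3 SD, cut at about 25% in these data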;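 also: 0% = DMSO wells with enzyme and 100% = wells lacking Arfgap1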
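Repeats: one replicate per compound; assay system: rat Arfgap1 catalytic domain, aa 1-136; times: enzyme reaction 120 min at 25 °C after 20 min preincubation; detection: FP of antibody-bound GDP Alexa 633 tracer, ex 620/em 688 nm; benchmarks: high control wells lacking Arfgap1, low control full reaction with DMSO; reagent: human ARF1(Δ1-17)-GTP substrate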
* marks the source's active call; other numbers are inactive results; nt = no result given; ! = repeats disagree. Compounds with a hit are over-represented: about 2.1% of the library has one in this group of screens.

SMILES	Mot1-301 SUMO	APOBEC3G inh	ASAP1 GAP inh	Statin myotox sup	A3A deaminase	ARFGAP1 inhibitor
Cn1c(=O)[nH]c(=O)c2c1nc(CN1CCN(c3cccc(Cl)c3)CC1)n2CCc1ccccc1	-6.8	-6.4	3.7	92.4*	-8.3	-7.9
Cc1cc(Cl)c(S(=O)(=O)N2CC(C)OC(C)C2)cc1OCC(N)=O (stereo not given)	4.7	-4.6	9.5	135.5*	-4.0	6.0
Cn1nc(C(C)(C)C)cc1C(=O)NNC(=O)c1ccc(C(F)(F)F)cc1	304.4*	-2.0	-5.0	-2.3	-1.2	3.3
CCN(C(C)=O)c1cccc2ccccc12	-9.5	0.3	nt	147.3*	-3.9	nt
COc1ccc(CN(CCC#N)C(=S)NC(=O)c2ccccc2)cc1	-2.0	-7.1	-5.8	114.0*	-7.3	-0.7
O=C(NCC[C@@H]1CC[C@@H](NC(=O)C2CC2)[C@@H](CO)O1)c1ccc(F)cc1	nt	nt	nt	-5.3	nt	nt
N#Cc1c(/N=C/c2cc(Br)cs2)sc2c1CCC2	3.3	-0.2	-0.3	68.5*	-0.7	3.0
Nc1ccc(C(=O)Nc2ccc3cc(S(=O)(=O)O)ccc3c2)cc1	nt	nt	3.9	93.3*	nt	5.2
COc1ccc2c(COC(=O)CC3Sc4ccccc4NC3=O)cc(=O)oc2c1 (stereo not given)	1.8	0.2	-0.4	nt	8.8	-5.8
C(=N\c1nccs1)/Nc1nccs1	10.0	-7.7	-6.8	98.1*	-0.1	-17.2
C[C@H]1CN([C@@H](C)CO)C(=O)Cc2cc(NC(=O)NC3CCCCC3)ccc2O[C@@H]1CN(C)CC1CC1	nt	nt	nt	-12.7	nt	nt
CCc1nn(-c2ccccc2)c(N)c1C#N	289.7*	-6.8	-18.8	nt	-1.0	-11.7
N#C[C@H]1C(O)C(O)c2ccccc2N1C(=O)c1ccccc1 (stereo not given in full)	716.3*	-8.5	-7.3	-11.7	-1.3	-5.7
CC(C)c1ccc(NCCC(=O)c2ccc(Br)cc2)cc1	324.0*	-8.0	-3.3	nt	-1.8	9.7
COc1ccc2c(c1)cc(C(=O)N[C@@H](Cc1ccccc1)C(=O)O)n2C	-2.2	-5.6	0.3	0.5	-4.6	-13.2
O=C(CCCN1CCC(O)(c2ccc(Br)cc2)CC1)c1ccc(F)cc1	271.6	-4.7	2.4	-1.6	-2.8	6.8
Cc1ccc(-c2nc3ncccc3o2)cc1NC(=O)c1ccc([N+](=O)[O-])o1	-1.3	-6.7	nt	232.8*	-3.9	nt
CCSc1sccc1C1C(C#N)=C(N)N(c2cccnc2)C2=C1C(=O)CC(C)(C)C2 (stereo not given)	48.6	0.5	1.5	77.5*	-1.1	7.4
Cc1cc(NC(=O)CCNS(=O)(=O)c2ccc3[nH]c(=O)oc3c2)ccc1Br	-13.1	-1.7	-6.2	3.0	-1.9	1.1
CC(C)C(=O)NNc1ccccc1	2.5	-5.7	-0.5	nt	-2.6	-0.2
Cc1ccc(S(=O)(=O)n2nc(-c3ccco3)nc2SCc2ccccc2)cc1	134.2	1.4	1.8	108.8*	1.6	-2.2
CO[C@@H]1CN(C)C(=O)c2cc(NC(=O)c3cccc(F)c3)ccc2OC[C@@H](C)NC[C@H]1C	nt	nt	nt	17.3	nt	nt
O=C1CCC(C(=O)OCC(=O)C23CC4CC(CC(C4)C2)C3)N1 (stereo not given)	8.6	-3.8	4.1	89.9*	-0.2	-7.2
COc1cc(N=c2c([N+](=O)[O-])nn(-c3ccc4c(c3)OCCO4)n2O)cc(OC)c1	274.1*	1.8	-4.5	nt	-1.6	-0.1
CCNC(=O)C[C@@H]1CC[C@@H]2[C@H](COC[C@@H](O)CN2C(=O)Nc2cccc(OC)c2)O1	nt	nt	nt	6.7	nt	nt
SMILES	Mot1-301 SUMO	APOBEC3G inh	ASAP1 GAP inh	Statin myotox sup	A3A deaminase	ARFGAP1 inhibitor
COc1ccc2c(c1)OC[C@H]1[C@H]2N2C(=O)c3cc(Cl)ccc3NC(=O)[C@@]2(C)[C@H]1c1ccccc1	157.4	-4.8	nt	-7.6	0.2	nt
CCOc1ccc(C(=O)CCC(=O)NCC(=O)Nc2ccc(F)c(F)c2F)cc1	nt	nt	-6.5	4.9	nt	10.2
COC(=O)Cn1cc(C(=O)OC)c2ccccc21	8.4	14.0	5.0	98.4*	37.5	7.2
COCCCn1cnc2c(c1=O)c1nc3ccccc3nc1n2-c1ccccc1	nt	-0.7	10.0	127.0*	3.4	1.2
Cc1ccc2nc(-c3ccc(NS(=O)(=O)c4c(C)n(C)c(=O)n(C)c4=O)cc3)sc2c1	323.5*	1.6	6.7	nt	5.7	11.4
CCOc1ccc(NC(=O)CN(Cc2ccccc2)S(C)(=O)=O)cc1	11.3	3.2	-6.9	110.2*	0.8	7.7
Cc1ccc(N/N=C/c2cccnc2)cc1	289.2*	0.3	-11.9	nt	2.6	-13.3
C[C@H](CO)N1C[C@H](C)[C@H](CN(C)Cc2ccc(Oc3ccccc3)cc2)Oc2ccc(NS(=O)(=O)c3ccc(F)cc3)cc2CC1=O	nt	nt	nt	3.9	nt	nt
CC(=O)Nc1ccc(/C(C)=N/NS(=O)(=O)c2ccc(C)cc2)cc1	-2.8	-3.0	-8.3	-2.5	-10.5	5.5
CO[C@H]1CN(C)C(=O)c2cc(NC(C)=O)ccc2OC[C@@H](C)N(C(=O)CN2CCOCC2)C[C@@H]1C	nt	nt	nt	6.3	nt	nt
Cc1ccc(S(=O)(=O)N[C@H]2C=C[C@@H](CC(=O)N3CCN(c4ccccc4)CC3)O[C@@H]2CO)cc1	nt	nt	nt	-3.6	nt	nt
C=C(C)C1CC=C(C)/C(=N/NC(=O)c2ccc(NC(=O)CC)cc2)C1 (stereo not given)	2.1	-6.8	4.4	119.0*	-3.9	-2.9
CNC[C@@H]1OCCCC[C@H](C)Oc2ccc(NC(=O)CCC(F)(F)F)cc2C(=O)N([C@H](C)CO)C[C@@H]1C	nt	nt	nt	-15.0	nt	nt
COCCCn1c2nc3ccccc3nc2c2c(=O)n(Cc3ccccc3Cl)cnc21	1.1	-2.0	nt	nt	-2.0	nt
Cc1ccc(-n2nc3c(=O)n(CCCC(=O)NCc4ccc(F)cc4)nc(C)c3c2C)cc1	3.0	-4.0	-8.3	-2.8	-2.3	18.4
Cc1ccc(S(=O)(=O)N[C@@H]2C=C[C@H](CC(=O)NCc3ccncn3)O[C@@H]2CO)cc1	nt	nt	nt	22.9	nt	nt
Cn1cc([N+](=O)[O-])c(C(=O)Nc2ccn(Cc3c(F)c(F)cc(F)c3F)n2)n1	-6.3	-7.2	7.4	143.6*	-0.4	-3.9
N#C[C@H]1[C@H](c2ccccc2)[C@@H](CO)N1C(=O)Nc1cccc(F)c1	nt	nt	nt	5.1	nt	nt
CSc1cccc(NC(=S)N(CCN(C)C)C(C)c2ccncc2)c1 (stereo not given)	318.3*	-8.8	1.1	nt	-2.9	3.0
N#C/C(C(=O)N1CCCCC1)=C1/N=C(NC(=O)c2ccc(F)cc2)c2ccccc21	-0.2	-6.9	0.1	86.5*	-4.0	-17.3
COCCNC(=O)C[C@@H]1CC[C@H]2[C@H](COc3ccc(NC(=O)c4cnccn4)cc3C(=O)N2C)O1	nt	nt	nt	-3.6	nt	nt

High-throughput results as filed in PubChem.
